Results from ChEMBL document CHEMBL2016482, “Synthesis and inhibitory effect of piperine derivates on monoamine oxidase” (Bioorg Med Chem Lett, 2012).

Key:
[1] = biological target: T1, Amine oxidase [flavin-containing] A (Rattus norvegicus, UniProt P21396); test: Inhibition of MAO-A in Sprague-Dawley rat brain homogenate using kynuramine as substrate preincubated for 10 mins measured by fluorimetric assay; format: tissue-based
T1 sequence (P21396 whole entry): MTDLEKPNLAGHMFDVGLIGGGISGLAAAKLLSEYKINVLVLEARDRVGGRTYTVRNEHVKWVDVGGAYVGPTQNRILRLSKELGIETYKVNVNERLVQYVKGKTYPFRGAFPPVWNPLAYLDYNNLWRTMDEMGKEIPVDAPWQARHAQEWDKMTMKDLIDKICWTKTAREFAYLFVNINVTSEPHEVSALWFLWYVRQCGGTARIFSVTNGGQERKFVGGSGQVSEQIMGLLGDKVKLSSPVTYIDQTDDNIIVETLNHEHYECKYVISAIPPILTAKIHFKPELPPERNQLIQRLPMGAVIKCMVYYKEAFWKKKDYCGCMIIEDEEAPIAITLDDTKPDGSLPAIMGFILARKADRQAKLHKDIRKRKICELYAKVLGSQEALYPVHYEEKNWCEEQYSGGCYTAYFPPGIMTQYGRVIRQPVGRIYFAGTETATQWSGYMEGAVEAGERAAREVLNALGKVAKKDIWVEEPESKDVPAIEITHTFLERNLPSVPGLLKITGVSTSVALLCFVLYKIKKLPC
Outline: (§1)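 Rat brain homogenate was the enzyme source, with protein measured by Bradford against a BSA standard. Fluorometric MAO assay used kynuramine substrate in the presence of isoform-specific inhibitors. Test inhibitor was preincubated with homogenate for 10 min. IC50 came from plots of % residual activity relative to enzyme treated identically without inhibitor.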

[2] = biological target: T2, Amine oxidase [flavin-containing] B (Rattus norvegicus, UniProt P19643); test: Inhibition of MAO-B in Sprague-Dawley rat brain homogenate using kynuramine as substrate preincubated for 10 mins measured by fluorimetric assay; format: tissue-based; outline: as §1
T2 sequence (P19643 whole entry): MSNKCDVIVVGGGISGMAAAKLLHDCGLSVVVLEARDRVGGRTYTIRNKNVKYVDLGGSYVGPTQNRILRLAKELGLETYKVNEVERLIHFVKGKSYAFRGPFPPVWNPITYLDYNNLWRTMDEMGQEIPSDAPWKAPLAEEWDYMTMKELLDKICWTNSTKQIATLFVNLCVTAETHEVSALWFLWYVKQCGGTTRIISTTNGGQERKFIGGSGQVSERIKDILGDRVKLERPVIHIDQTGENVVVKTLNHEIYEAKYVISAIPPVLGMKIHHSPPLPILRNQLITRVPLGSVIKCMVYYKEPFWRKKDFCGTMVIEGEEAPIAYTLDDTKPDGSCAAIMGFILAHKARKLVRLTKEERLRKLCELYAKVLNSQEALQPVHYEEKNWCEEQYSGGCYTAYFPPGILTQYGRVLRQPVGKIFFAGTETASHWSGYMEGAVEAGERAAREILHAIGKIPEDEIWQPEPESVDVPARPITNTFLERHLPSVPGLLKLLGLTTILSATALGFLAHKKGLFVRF

Rattus norvegicus = organism: Rattus norvegicus; test: Selectivity ratio of IC50 for Sprague-Dawley rat MAO-A to IC50 for Sprague-Dawley rat MAO-B
[3] = biological target: T1, Amine oxidase [flavin-containing] A; test: Competitive inhibition of MAO-A in Sprague-Dawley rat brain homogenate by Lineweaver-Burk plot analysis; format: tissue-based
Outline: (§2)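 Kinetic mode of the same homogenate kynuramine fluorometric assay. Reciprocal MAO activity was plotted against reciprocal kynuramine concentration (Lineweaver–Burk), each at three inhibitor levels including zero, run separately for MAO-A and MAO-B.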

[4] = biological target: T2, Amine oxidase [flavin-containing] B; test: Competitive inhibition of MAO-B in Sprague-Dawley rat brain homogenate by Lineweaver-Burk plot analysis; format: tissue-based; outline: as §2

Compound	IC50 [1] [µM]	IC50 [2] [µM]	Ratio IC50 (Rattus norvegicus)	inhibition (INH) [3]	inhibition (INH) [4]
CCCNC(=O)/C=C/C=C/c1ccc2c(c1)OCO2	3.66	0.045	81.5	Active	Active
O=C(C1C=CC(c2ccc3c(c2)OCO3)C(/C=C/c2ccc3c(c2)OCO3)C1C(=O)N1CCCCC1)N1CCCCC1 (stereo not drawn)	> 100	> 100	–	–	–
O=C(CCCCc1ccc2c(c1)OCO2)N1CCCCC1 [TETRAHYDROPIPERINE]	> 100	1.97	–	–	–
CCN(CC)C(=O)/C=C/C=C/c1ccc2c(c1)OCO2	3.82	0.078	49	–	–
COC(=O)/C=C/C=C/c1ccc2c(c1)OCO2 [METHYL PIPERATE]	2.74	0.23	11.9	–	–
CC(=O)Oc1ccc(/C=C/C=C/C(=O)N2CCCCC2)cc1OC(C)=O	1.28	0.75	1.71	–	–
O=C(O)/C=C/C=C/c1ccc2c(c1)OCO2 [PIPERIC ACID]	18.3	13.6	1.35	–	–
CCCNC(=O)CCCCc1ccc2c(c1)OCO2	> 100	> 100	–	–	–
CCCCNC(=O)/C=C/C=C/c1ccc2c(c1)OCO2	> 100	0.33	–	–	–
CCOC(=O)CCCCc1ccc2c(c1)OCO2	5.57	1.23	4.53	–	–
CCN(CC)C(=O)CCCCc1ccc2c(c1)OCO2	5.21	1.75	2.98	–	–

Next, values leading:

IC50 [1] [µM]	IC50 [2] [µM]	Ratio IC50 (Rattus norvegicus)	inhibition (INH) [3]	inhibition (INH) [4]	Compound
2.04	0.96	2.12	–	–	CN1CCN(C(=O)/C=C/C=C/c2ccc3c(c2)OCO3)CC1
3.17	1.8	1.76	–	–	COC(=O)CCCCc1ccc2c(c1)OCO2
0.404	0.26	1.55	–	–	O=C(/C=C/C=C/c1ccc2c(c1)OCO2)N1CCCCC1 [PIPERINE]
0.8	1.57	0.51	–	–	O=C(/C=C/C=C/c1ccc(O)c(O)c1)N1CCCCC1
7.55	0.33	22.8	–	–	CCOC(=O)/C=C/C=C/c1ccc2c(c1)OCO2
> 100	> 100	–	–	–	C(/C=C/c1ccc2c(c1)OCO2)=C\CN1CCCCC1
> 100	> 100	–	–	–	CN1CCN(C(=O)CCCCc2ccc3c(c2)OCO3)CC1
16.1	3.5	4.59	–	–	CCCCNC(=O)CCCCc1ccc2c(c1)OCO2
